Bioassay records as filed in PubChem.
A selection: hits, their analogues and other compounds. The true share with any hit is near 2.3%.
TRPC4 block = inhibitors of mouse TRPC4 channel; HEK293 TRPC4beta/mu-opioid, DAMGO-evoked Fluo4 calcium flux; stronger effect = lower value; B-score at 10 µM; actives 0.39% (n = 300,000); AID 2247;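 active = B-score over 3 SD under the library average, no early fluorescence shift, positive overall ratio signal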
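Material: HEK293 cells with stable TRPC4beta plus mu-opioid receptor expression / Probe or stimulus: DAMGO in two steps, submaximal then maximal / Compound: single concentration per test compound / Technique: kinetic Fluo4 fluorescence imaging of calcium influx / Read-out: per-well B score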
TRPC6 activator = activators of mouse TRPC6 channel | Q61143 | HEK293-TRPC6 membrane potential dye fluorescence; stronger effect = higher value | B-score at 10 µM | actives 0.13% (n = 310,000) | AID 2550;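 active = B-score of the integrated fluorescence ratio above library mean plus 3 SD, and starting fluorescence ratio within library mean plus 5 SD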;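 note: higher score means more depolarization so channel activation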
Target sequence (Q61143 whole entry, looked up): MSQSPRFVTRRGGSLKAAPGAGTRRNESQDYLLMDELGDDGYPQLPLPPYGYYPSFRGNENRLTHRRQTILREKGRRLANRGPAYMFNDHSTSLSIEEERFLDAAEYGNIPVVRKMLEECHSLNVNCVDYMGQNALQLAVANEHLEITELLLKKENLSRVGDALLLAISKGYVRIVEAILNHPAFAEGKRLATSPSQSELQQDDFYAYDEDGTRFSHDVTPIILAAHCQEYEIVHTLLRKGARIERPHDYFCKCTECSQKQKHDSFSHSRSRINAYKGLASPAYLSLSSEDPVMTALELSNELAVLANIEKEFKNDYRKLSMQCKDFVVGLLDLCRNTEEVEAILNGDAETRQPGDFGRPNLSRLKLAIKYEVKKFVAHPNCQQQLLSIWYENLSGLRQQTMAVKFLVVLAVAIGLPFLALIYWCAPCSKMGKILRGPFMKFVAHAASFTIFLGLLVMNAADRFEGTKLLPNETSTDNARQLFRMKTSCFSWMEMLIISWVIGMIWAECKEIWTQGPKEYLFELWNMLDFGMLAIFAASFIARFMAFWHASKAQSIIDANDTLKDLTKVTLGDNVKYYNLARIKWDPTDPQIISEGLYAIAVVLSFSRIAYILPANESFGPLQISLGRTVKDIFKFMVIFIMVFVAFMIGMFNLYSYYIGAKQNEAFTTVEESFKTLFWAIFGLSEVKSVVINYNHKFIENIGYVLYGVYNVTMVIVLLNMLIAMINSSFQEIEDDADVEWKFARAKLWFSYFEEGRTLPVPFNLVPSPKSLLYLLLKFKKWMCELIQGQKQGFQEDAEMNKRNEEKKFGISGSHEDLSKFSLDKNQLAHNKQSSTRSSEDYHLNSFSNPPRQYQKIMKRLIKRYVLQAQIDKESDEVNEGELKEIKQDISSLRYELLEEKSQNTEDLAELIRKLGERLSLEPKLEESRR
TRPC4 act = activators of mouse TRPC4 channel | HEK293 TRPC4beta/mu-opioid, Fluo4 calcium fluorescence; stronger effect = higher value | B-score at 10 µM | actives 0.49% (n = 310,000);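 active = B-score above 5 SD of library B-scores, and initial fluorescence ratio not above library mean plus 5 SD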;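 note: positive B-score marks a calcium rise read as TRPC4 activation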
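Technique: kinetic Fluo4 calcium fluorescence; Test system: TRPC4beta and mu-opioid receptor HEK293 stable cells; Measure: B-scored integrated calcium fluorescence ratio; Benchmarks: low control buffer alone, high control maximal DAMGO; Schedule: 45 min room-temperature Fluo4 loading, 110 s read.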
TRPC6 inhibitor = inhibitors of mouse TRPC6 channel; Q61143; B-score at 10 µM; HEK293-TRPC6, membrane potential dye, ACh-evoked depolarization; stronger effect = lower value; actives 1.1% (n = 310,000);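 active = B-score under library mean minus 3 SD, initial fluorescence not abnormally high, positive integrated signal ratio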;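 note: B-score derived from integrated fluorescence ratio over the kinetic read; more negative B-score means stronger inhibition of depolarization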
TRPC4 potent = allosterically enhances the mouse TRPC4 cation channel; actives 0.42% (n = 310,000); B-score at 10 µM; Q9QUQ5; HEK293 TRPC4beta/mu-opioid, DAMGO EC20, Fluo-4 Ca2+ flux; stronger effect = higher value;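 active = B-score of calcium response area above 5 SD of library B-scores, with initial fluorescence ratio within 5 SD of library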;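 note: B-score of integrated fluorescence ratio over time as area under calcium response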
TRPC4 spec 2 = mouse TRPC4 off-target activity of TRPC6 inhibitors, second screen | shares compounds with TRPC6 inhibitor | HEK293 TRPC4/MOR, membrane potential dye fluorescence; channel activated by saturating DAMGO dose | inhibition, % at 10 µM | actives 42% (n = 920);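 active = compounds whose fluorescence signal differed from control wells by over 3 SD, either direction, in both duplicate plates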
TRPC4 spec = selectivity of TRPC6 inhibitors: effect on mouse TRPC4; shares compounds with TRPC6 inhibitor; HEK293 TRPC4/mu-opioid, membrane potential fluorescence; activity change, negative = inhibition, % at 10 µM; actives 61% (n = 920); AID 2777;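 active = rise or fall in signal beyond 3 SD of buffer-only wells in both replicate plates, either sign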;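 note: integrated kinetic ratio of fluorescence range over baseline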
HEK293 MPD ctr 2-1 = second check of TRPC6 inhibitor effects in parental HEK293 cells. parental HEK293 membrane potential dye fluorescence; maximal acetylcholine challenge after compound addition. AID 2779. shares compounds with TRPC6 inhibitor. actives 31% (n = 920). signal change vs control, % at 10 µM;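 active = membrane potential signal moving either way by over 3 SD of the maximum-effect control, in both duplicate plates, meaning non-specific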
HEK293 MPD ctr-1 = checks TRPC6 inhibitor effects in parental HEK293 cells; shares compounds with TRPC6 inhibitor; AID 2780; membrane potential signal change, % at 10 µM; actives 60% (n = 920); parental HEK293 membrane potential dye fluorescence;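 active = membrane potential signal shifting up or down by more than 3 SD of buffer-only wells, on both duplicate plates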
HEK293 MPD ctr-2 = counter-screen for TRPC6 modulators: effect in parental HEK293 cells. membrane potential dye fluorescence. shares compounds with TRPC6 inhibitor. membrane potential signal change, % at 10 µM. actives 51% (n = 2,400);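 active = membrane potential signal moves up or down beyond 5 SD from buffer-only wells, on both duplicate plates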
HEK293 MPD ctr 2-2 = parental HEK293 nonspecific activity of TRPC6 modulators, second screen | AID 488926 | inhibition, % at 10 µM | membrane potential dye fluorescence; after compound, maximal acetylcholine stimulation | shares compounds with TRPC6 inhibitor | actives 14% (n = 2,400);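 active = membrane potential signal drops by more than 5 SD from the mean control signal, in both duplicate plates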;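 note: plate controls were acetylcholine ECmax control wells for no effect and buffer only wells for full effect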
TRPC4 ctr mod = selectivity of TRPC6 modulators against mouse TRPC4 | percent change from control (negative = decrease, positive = increase), % at 10 µM | AID 488927 | shares compounds with TRPC6 inhibitor | HEK293 TRPC4/mu-opioid, membrane potential fluorescence | actives 69% (n = 2,400);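 active = membrane potential signal moved up or down beyond 5 SD of buffer control wells, in both duplicate plates, actives on both sides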;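 note: plate controls were assay buffer wells for no effect and DAMGO maximal-effect wells for full effect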
TRPC4 ctr inh 2 = mouse TRPC4 off-target activity of TRPC6 modulators, second screen | shares compounds with TRPC6 inhibitor | HEK293 TRPC4/mu-opioid, membrane potential dye fluorescence; stimulated with maximal-effect DAMGO | inhibition, % at 10 µM | actives 55% (n = 2,400);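 active = drop in membrane potential signal beyond 5 SD of the control wells in both duplicate plates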;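 note: TRPC4 counter screen for TRPC6 hits run under conditions tuned for TRPC6 not TRPC4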
TRPC6 inh conf = confirmation of mouse TRPC6 inhibitors; inhibition, % at 10 µM; actives 43% (n = 3,300); shares compounds with TRPC6 inhibitor; HEK293-TRPC6, membrane potential dye, ACh-evoked depolarization;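 active = fluorescence ratio falls more than 5 SD below the full-stimulation control mean, in both duplicate runs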;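 note: integrated fluorescence ratio of peak minus minimum over baseline after agonist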
TRPC6 act confirm = mouse TRPC6 activator confirmation; shares compounds with TRPC6 inhibitor; HEK293-TRPC6 membrane potential dye fluorescence, FDSS; activation, % at 10 µM; actives 11% (n = 2,800); AID 488961;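 active = ratio signal rise beyond 5 SD above unstimulated control wells' mean, seen in both duplicate runs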;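 note: plate controls were buffer EC0 wells for no effect and acetylcholine ECmax response for full effect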
* hit, by the source's call; i = inactive; x = no result given.

SMILES	TRPC4 block	TRPC6 activator	TRPC4 act	TRPC6 inhibitor	TRPC4 potent	HEK293 MPD ctr-2	HEK293 MPD ctr 2-2	TRPC4 ctr mod	TRPC4 ctr inh 2	TRPC6 inh conf	TRPC6 act confirm	others
O=C(NCc1ccccc1)c1c[nH]c2ccc(S(=O)(=O)Nc3ccc4c(c3)OCCO4)cc2c1=O	i	i	i	-5.2*	i	i	i	i	i	i	i
CCOC(=O)c1sc(=S)n(-c2ccccc2Cl)c1SC	i	i	i	-7.7*	i	x	x	x	x	i	i	TRPC4 spec 2=i;TRPC4 spec=i;HEK293 MPD ctr 2-1=i;HEK293 MPD ctr-1=i
CCN1C(=O)[C@H]2[C@@H](c3ccc(-c4ccc(C(C)=O)cc4)c(OC)c3)N[C@@](Cc3ccccc3)(C(=O)OC)[C@H]2C1=O	i	i	i	i	i	x	x	x	x	x	x
Cc1cc(C)c(C#N)c(Nc2ccc3c(c2)OCCO3)n1	i	i	i	i	i	x	x	x	x	x	x
CCOC(=O)c1c(NC(=O)COC(=O)c2cc(OC)c(OC)cc2[N+](=O)[O-])sc(C)c1C	i	i	i	-5.1*	i	i	i	i	40%*	i	i
COc1ccccc1Nc1c2ccccc2nc2ccccc12	i	i	i	-6.7*	i	-182%*	i	-36%*	68%*	50%*	i
Cc1ccccc1-c1nc(-c2ccc(NC(=O)c3cccs3)cc2)no1	i	i	i	-7.1*	i	x	x	x	x	i	i	TRPC4 spec 2=i;TRPC4 spec=i;HEK293 MPD ctr 2-1=i;HEK293 MPD ctr-1=i
O=C(O)CCn1cc(C2CC(c3ccccc3)=NN2c2ccccc2)c(-c2ccccc2)n1 (stereo not given)	i	i	i	i	i	x	x	x	x	x	x
CC(=O)Nc1ccc(C(=O)NCC(c2ccco2)N(C)C)cc1 (stereo not given)	i	i	i	i	i	x	x	x	x	x	x
COc1ccc(CC(=O)O/N=C(\N)c2ccccc2)cc1OC	i	i	i	i	i	x	x	x	x	x	x
O=Nc1c(O)n(Cc2ccccc2)c2ccccc12	i	i	i	i	i	x	x	x	x	x	x
C/C(=N\Nc1nc2ccccc2[nH]1)c1ccc2c(c1)OCCO2	i	i	i	-7.2*	i	x	x	x	x	67%*	i	TRPC4 spec 2=41%*;TRPC4 spec=-24%*;HEK293 MPD ctr 2-1=i;HEK293 MPD ctr-1=-263%*
COc1ccc(C(=O)Nc2ccccc2C(=O)NCC2CCCO2)cc1 (stereo not given)	i	i	i	i	i	x	x	x	x	x	x
CCCCNc1nc2sc3c(c2c(=O)n1-c1cccc(Cl)c1)CCN(C)C3	i	i	i	-6.1*	i	i	i	i	58%*	i	i
CN(C)CCC#CC(O)(c1ccccc1)c1ccccc1	i	i	i	-5.7*	i	i	98%*	7.0%*	i	84%*	x
O=C(COc1ccc(Br)cc1CO)Nc1ccc(F)cc1	i	i	i	i	i	x	x	x	x	x	x
CNCCOc1ccccc1-c1ccccc1	i	i	i	i	i	x	x	x	x	x	x
CCOc1cc(N)c(Cl)cc1C(=O)NCC1CN(Cc2ccc(F)cc2)CCO1 (stereo not given)	i	i	i	i	i	x	x	x	x	x	x
Cc1cc(=O)n2c3ccccc3n(CC(O)CN3CCCC3)c2c1C#N (stereo not given)	i	i	i	-8*	i	x	x	x	x	53%*	i	TRPC4 spec 2=68%*;TRPC4 spec=-19%*;HEK293 MPD ctr 2-1=i;HEK293 MPD ctr-1=-280%*
CCOC(=O)C1(C)/C(=N/Nc2ccccc2OC)C(=O)C(=O)N1c1ccccc1 (stereo not given)	i	i	i	-8.1*	i	-226%*	i	-40%*	68%*	44%*	i
COc1cccc(OC)c1OCCNCC1COc2ccccc2O1 (stereo not given)	i	i	i	-5.6*	i	144%*	i	27%*	38%*	i	x
O=C(NCc1nnnn1-c1ccc(F)c(F)c1)c1cc2ccccc2o1	i	i	i	i	i	x	x	x	x	x	x
O=C(Nc1cc2c3c(c1)C1CCCC1CN3CC1CCCC21)c1ccccc1 (stereo not given)	i	i	i	-5.9*	i	-70%*	i	-16%*	i	i	i
COc1cc(C(=O)Nc2ccc(N(C)C)cc2)cc(OC)c1OC	i	i	i	-6.4*	i	i	i	i	i	i	i
Cc1cc(=O)oc2c(C)c(OCC(=O)NCCCN3CCOCC3)ccc12	i	i	i	i	i	x	x	x	x	x	x
COc1ccccc1Nc1nc(N)nc(CSC(=S)N2CCCCC2C)n1 (stereo not given)	i	i	i	-7.8*	i	x	x	x	x	i	i	TRPC4 spec 2=i;TRPC4 spec=i;HEK293 MPD ctr 2-1=i;HEK293 MPD ctr-1=i
Cc1cc(O)ccc1N=Cc1c(C(F)(F)F)[nH][nH]c1=O	i	i	i	i	i	x	x	x	x	x	x
Cc1cc(N2CCN(C)CC2)nc2ccc(NC(=O)c3ccccc3F)cc12	i	i	i	i	i	x	x	x	x	x	x
O=C(NCC1(O)CCCCC1)C1CCC(=O)N(Cc2cccc(C(F)(F)F)c2)C1 (stereo not given)	i	i	i	i	i	x	x	x	x	x	x
